Results gathered from unrelated publications.
Compare with care: the assays were run in different laboratories.
Target: Serine/threonine-protein kinase RIO2 (RIOK2, Homo sapiens, UniProt Q9BVS4)

Structure (SMILES) | observed | technique | tested at | remaining binding [%]
CS(=O)(=O)N1CCCC(NC(=O)[C@H](CCC2CCCCC2)NC(=O)c2ccc(CNc3ncnc4c3nnn4-c3ccccc3)cc2)C1 (some centres unmarked) | cell-free assay | competition with immobilised ligand | 0.1 µM | 99
c1cnn2ncc(-c3ccnc(N4CCC45COC5)n3)c2c1 | binding | – | 1 µM | 61
CCc1ccccc1C(=O)Nc1n[nH]c2c(C)c(F)c(C3C(C#N)=C(C)N(C)C(C)=C3C#N)cc12 | cell-free assay | competition with immobilised ligand | 1 µM | 93
Cc1cnn2ncc(-c3ccnc(N(C)C)n3)c2c1 | binding | – | 1 µM | 92
CC(C)(O)c1cncc(-c2nc3ccc(F)cc3n2C2CC2)c1 | cell-free assay | competition with immobilised ligand | 1 µM | 100
CNC(=O)[C@@H]1CC[C@@H](n2c(-c3ccc4cnccc4c3)nc3ccc(C(=O)NCc4cccc(C(N)=O)c4)cc32)C1 | binding | competition with immobilised ligand | 1 µM | 97
COc1ncc2cc3ccccc3nc2c1C#N | cell-free assay | competition with immobilised ligand | 5 µM | 91
CCN1CCN(Cc2ccc(C(=O)Nc3ccc(C)c(Oc4ccc5c(c4)CC(=O)N5)c3)cc2C(F)(F)F)CC1 | binding | competition with immobilised ligand | 1 µM | 100
NS(=O)(=O)c1cc(NC(=O)Cc2ccccc2)ccc1Oc1cccc(Cl)c1 | cell-free assay | competition with immobilised ligand | 1 µM | 100
O=C(c1ccc(Nc2nccc(-c3cc4ccccc4s3)n2)cc1)N1CCC(N2CCCC2)CC1 | binding | competition with immobilised ligand | 1 µM | 46
CN(c1nccc(-c2cnn3ncccc23)n1)C1CC1 | binding | – | 1 µM | 99
CCOC(=O)c1cc2cc(-c3cc(C(=O)NCc4ccc(C(=O)O)cc4)nn3C)ccc2[nH]1 | cell-free assay | competition with immobilised ligand | 0.1 µM | 100
F[C@@H]1CCN(c2nccc(-c3cnn4ncccc34)n2)C1 | binding | – | 1 µM | 64
CCS(=O)(=O)c1cc2cc(C[C@](O)(CC(C)(C)c3ccc(F)cc3C(N)=O)C(F)(F)F)[nH]c2cn1 | cell-free assay | competition with immobilised ligand | 1 µM | 100
C[C@H]1CCN(c2nccc(-c3cnn4ncccc34)n2)C1 | binding | – | 1 µM | 90
CC(C)(C)c1ccc(-c2nc(CBr)nn2-c2cccc(O)c2)cc1 | cell-free assay | competition with immobilised ligand | 10 µM | 84
O=c1nc(-c2ccccn2)sc2ccccc12 | binding | competition with immobilised ligand | 1 µM | 94
O=C(c1ccc(Nc2ncc(Cl)c(-c3cc4ccccc4s3)n2)cc1)N1CCC(N2CCCC2)CC1 | binding | competition with immobilised ligand | 1 µM | 40
FC(F)(F)Oc1cccc(-c2cnc3ccc(-c4ccncc4)nn23)c1 | binding | competition with immobilised ligand | 5 µM | 7.7
O=C(Nc1c[nH]nc1C(=O)NC1CCNCC1)c1cc(F)cc(F)c1 | binding | competition with immobilised ligand | 1 µM | 100
O=C(NCCCN1CCOCC1)c1ccc(Nc2nccc(-c3cc4ccccc4s3)n2)cc1 | binding | competition with immobilised ligand | 1 µM | 47
COc1ccnn2ncc(-c3ccnc(N(C)C)n3)c12 | binding | – | 1 µM | 63
C[C@@H]1CN(c2ccc3ncc(-c4ccc5[nH]nc(C6CC6)c5c4)n3n2)C[C@H](C)O1 | binding | competition with immobilised ligand | 0.5 µM | 23
